Test results as given in ChEMBL document CHEMBL4342526, “Exploration of the Structural Space in 4(3H)-Quinazolinone Antibacterials” (J Med Chem, 2020).
In brackets after ≈: the same amount, converted by molar mass.

Assays:
[1] = Selectivity index, ratio of IC50 for human HeLa cells to MIC for clindamycin/erythromycin/spectinomycin-resistant mec-positive Staphylococcus aureus NRS70; assay type: toxicity
Procedure, shortened: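 HeLa cytotoxicity by XTT assay in triplicate, IC50 by nonlinear regression; ratio IC50 over broth microdilution MIC against NRS70.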

Staphylococcus aureus [2] = assay: Antibacterial activity against clindamycin/erythromycin/spectinomycin-resistant mec-positive Staphylococcus aureus NRS70 measured after 16 to 20 hrs by microdilution method; assay type: functional
Procedure, shortened: (§1)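 CLSI broth microdilution; two-fold serial compound dilutions in triplicate in cation-adjusted Mueller–Hinton broth with 2% NaCl, inoculum 5 × 10^5 CFU/mL; 37 °C for 16–20 h; MIC = lowest concentration with no visible growth.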

Staphylococcus aureus [3] = assay: Antibacterial activity against multi-drug resistant mecA-positive Staphylococcus aureus ATCC 27660 measured after 16 to 20 hrs by microdilution method; assay type: functional; procedure, shortened: as §1
Staphylococcus aureus [4] = assay: Antibacterial activity against multi-drug resistant mec-positive Staphylococcus aureus USA300 measured after 16 to 20 hrs by microdilution method; assay type: functional; procedure, shortened: as §1
Staphylococcus aureus [5] = assay: Antibacterial activity against multi-drug resistant mecA-positive Staphylococcus aureus NRS119 measured after 16 to 20 hrs by microdilution method; assay type: functional; procedure, shortened: as §1
Staphylococcus aureus [6] = assay: Antibacterial activity against Staphylococcus aureus ATCC 29213 measured after 16 to 20 hrs in presence of bovine serum albumin by microdilution method; assay type: functional
Procedure, shortened: (§2)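 S. aureus ATCC29213 MIC was run by CLSI microdilution in cation-adjusted Mueller–Hinton broth plus 2% NaCl, with and without 0.5% bovine serum albumin. Compounds were two-fold serially diluted in triplicate, inoculum was 5 × 10^5 CFU/mL, and plates were incubated at 37 °C for 16–20 h. The endpoint was the lowest concentration with no visible growth.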

HeLa = assay: Cytotoxicity against human HeLa cells assessed as reduction in cell viability measured after 16 hrs by XTT assay; assay type: cell-based
Procedure, shortened: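 HeLa cells (ATCC CCL-2), run in triplicate. Viability was read by XTT, and IC50 was obtained by nonlinear regression.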

[7] = Protein binding in human plasma at 10 uM measured after 6 hrs UV-UPLC based rapid equilibrium dialysis method; assay type: ADME, cell-free
Procedure, shortened: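 Rapid equilibrium dialysis: human plasma was cleared by centrifugation and spiked from a 1 mM DMSO stock to a final 10 μM, against 0.1 M PBS pH 7.4. Dialysis ran 6 h at 37 °C with orbital shaking. Buffer (free) and plasma (total) aliquots were mixed with internal standard in acetonitrile and measured by UPLC-UV at 285 nm. B% = (Cp−Cf)/Cp×100.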

Staphylococcus aureus [8] = assay: Antibacterial activity against Staphylococcus aureus ATCC 29213 measured after 16 to 20 hrs by microdilution method; assay type: functional
Procedure, shortened: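 CLSI broth microdilution: two-fold serial dilutions in triplicate in cation-adjusted Mueller–Hinton broth with 2% NaCl, inoculum 5 × 10^5 CFU/mL, incubated at 37 °C for 16–20 h. MIC is the lowest concentration preventing visible growth.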

Staphylococcus aureus [9] = assay: Selectivity ratio of MIC for Staphylococcus aureus ATCC 29213 in presence of bovine serum albumin to MIC for Staphylococcus aureus ATCC 29213 in absence of bovine serum albumin; assay type: functional; procedure, shortened: as §2

| Compound | selectivity ratio [1] | MIC (Staphylococcus aureus [2]) | MIC (Staphylococcus aureus [3]) | MIC (Staphylococcus aureus [4]) | MIC (Staphylococcus aureus [5]) | MIC (Staphylococcus aureus [6]) | IC50 (HeLa) | PPB [7] | MIC (Staphylococcus aureus [8]) | selectivity ratio (Staphylococcus aureus [9]) |
| --- | --- | --- | --- | --- | --- | --- | --- | --- | --- | --- |
| N#Cc1ccc(/C=C/c2nc3ccccc3c(=O)n2-c2cc(C(=O)O)ccc2Cl)cc1 | > 64 | 2 µg/mL (≈ 4.67 µM) | 2 µg/mL (≈ 4.67 µM) | 1 µg/mL (≈ 2.34 µM) | 2 µg/mL (≈ 4.67 µM) | 16 µg/mL | > 128 µg/mL | > 99.9% | 2 µg/mL (≈ 4.67 µM) |  |
| CS(=O)(=O)Nc1cccc(-n2c(NCc3ccc(C#N)cc3)nc3ccccc3c2=O)c1 | 248 | 0.25 µg/mL (≈ 0.561 µM) | 0.125 µg/mL (≈ 0.281 µM) | 0.25 µg/mL (≈ 0.561 µM) | 0.25 µg/mL (≈ 0.561 µM) | 1 µg/mL | 62 µg/mL (≈ 139 µM) | > 99.9% | 0.125 µg/mL (≈ 0.281 µM) |  |
| N#Cc1ccc(/C=C/c2nc3ccccc3c(=O)n2-c2cccc(NC(=O)C(F)(F)F)c2)cc1 | > 2130 | 0.06 µg/mL (≈ 0.13 µM) | 0.06 µg/mL (≈ 0.13 µM) | 0.06 µg/mL (≈ 0.13 µM) | 1 µg/mL (≈ 2.17 µM) | 32 µg/mL | > 128 µg/mL | > 99.9% | 2 µg/mL (≈ 4.34 µM) |  |
| Cc1ccc(C(=O)O)cc1-n1c(/C=C/c2ccc(C#N)cc2)nc2ccccc2c1=O | 15 | 4 µg/mL (≈ 9.82 µM) | 4 µg/mL (≈ 9.82 µM) | 1 µg/mL (≈ 2.45 µM) | 4 µg/mL (≈ 9.82 µM) | 16 µg/mL | 60 µg/mL (≈ 147 µM) | > 99.9% | 2 µg/mL (≈ 4.91 µM) |  |
| O=C(O)c1cccc(-n2c(/C=C/c3ccc(I)cc3)nc3ccccc3c2=O)c1 | 200 | 0.5 µg/mL (≈ 1.01 µM) | 0.5 µg/mL (≈ 1.01 µM) | 0.25 µg/mL (≈ 0.506 µM) | 2 µg/mL (≈ 4.05 µM) | 16 µg/mL | 100 µg/mL (≈ 202 µM) | > 99.9% | 0.5 µg/mL (≈ 1.01 µM) |  |
| O=C(O)c1cccc(-n2c(/C=C/c3ccc(Br)s3)nc3ccccc3c2=O)c1 | 380 | 0.5 µg/mL (≈ 1.1 µM) | 0.5 µg/mL (≈ 1.1 µM) | 0.5 µg/mL (≈ 1.1 µM) | 4 µg/mL (≈ 8.82 µM) | 2 µg/mL | 190 µg/mL (≈ 419 µM) | > 99.9% | 0.25 µg/mL (≈ 0.551 µM) |  |
| N#Cc1ccc(CSc2nc3ccccc3c(=O)n2-c2cccc(C(=O)O)c2)cc1 | 39 |  |  |  |  | 8 µg/mL | 78 µg/mL (≈ 189 µM) | > 99.9% | 2 µg/mL (≈ 4.84 µM) | <=4 |
| O=C(O)c1cccc(-n2c(/C=C/c3cc(Cl)cs3)nc3ccccc3c2=O)c1 | 70 | 2 µg/mL (≈ 4.89 µM) | 2 µg/mL (≈ 4.89 µM) | 4 µg/mL (≈ 9.78 µM) | 1 µg/mL (≈ 2.45 µM) | 32 µg/mL | 140 µg/mL (≈ 342 µM) | > 99.9% | 4 µg/mL (≈ 9.78 µM) |  |
